In one experiment the test system is Staphylococcus aureus. The experiment can be described thus: Antimicrobial activity against Staphylococcus aureus Newman by serial dilution method. It is filed as functional. In short, it runs like this:
(§1)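 MIC by serial dilution (150 μL) in 96-well tissue-culture plates; 20 μL aliquots of compound at 1 mg/mL tested; methanol as negative control.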

A further experiment deals with Micrococcus luteus. Description: Antimicrobial activity against Micrococcus luteus DSM 1790 by serial dilution method. It is filed as functional. The method, boiled down: as §1
The subject of experiment [1] is Mycolicibacterium smegmatis. Description: Antimicrobial activity against Mycobacterium smegmatis ATCC 700084 by serial dilution method. The format is functional, organism-based. The method, boiled down: as §1
In another experiment the test system is Bacillus subtilis. The experiment can be described thus: Antimicrobial activity against Bacillus subtilis DSM 10 by serial dilution method. It is filed as functional. In short, it runs like this:
as §1

Experiment [2] relates to Escherichia coli. The experiment can be described thus: Antimicrobial activity against Escherichia coli DSM 1116 by serial dilution method. It is filed as functional, organism-based. The method, boiled down: as §1
The test system of experiment [3] is Escherichia coli. Description: Antimicrobial activity against Escherichia coli TolC by serial dilution method. The format is functional. The method, boiled down:
as §1

A further experiment relates to Pseudomonas aeruginosa. The experiment can be described thus: Antimicrobial activity against Pseudomonas aeruginosa PA14 by serial dilution method. The format is functional. In short, it runs like this:
as §1

Another experiment concerns Wickerhamomyces anomalus. The experiment can be described thus: Antimicrobial activity against Wickerhamomyces anomalus DSM 6766 by serial dilution method. It is filed as functional, organism-based. In short, it runs like this:
as §1

The subject of another experiment is Candida albicans. The experiment can be described thus: Antimicrobial activity against Candida albicans DSM 1665 by serial dilution method. It is filed as functional, organism-based. In short, it runs like this: as §1
The test system of the next experiment is Mucor hiemalis. Description: Antimicrobial activity against Mucor hiemalis DSM 2656 by serial dilution method. The format is functional. The method, boiled down:
as §1

A further experiment concerns L929. Description: Cytotoxicity against mouse L929 cells. It is filed as cell-based. Conditions: for pIC50: Mus musculus, L929, read-out: IC50; for IC50: l929. In short, it runs like this:
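Mouse fibroblast L929 cells exposed to 3.0 μL of each compound; MIC determined by serial dilution (60 μL) in 96-well tissue-culture plates.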

pIC50: −log10 of the molar value. In brackets after ≈: the same amount, converted by molar mass. Activity calls are given as the source filed them. The rule behind the calls is not given here.

As for `CO[C@]1(C)c2[nH]c3ccccc3c2C(=O)C(=O)[C@@]1(C)O`, the MIC worked out at 16.6 µg/mL (≈ 60.7 µM) in the experiment with Staphylococcus aureus, 16.6 µg/mL (≈ 60.7 µM) in the experiment with Micrococcus luteus and 8.3 µg/mL (≈ 30.4 µM) in the experiment on Bacillus subtilis. Also, the MIC result (in [1]; in the experiment on Escherichia coli [2]; with Escherichia coli [3]; in the experiment with Pseudomonas aeruginosa; in the experiment on Wickerhamomyces anomalus; in the experiment with Candida albicans) was “inactive” each time. Also, the MIC entry with Mucor hiemalis is “inactive”. In addition, the pIC50 with L929 is 4.11.
Regarding `Cc1c(O)cc2c([nH]c3ccccc32)c1C`, the MIC came to 33.3 µg/mL (≈ 158 µM) in the experiment on Staphylococcus aureus, 33.3 µg/mL (≈ 158 µM) against Micrococcus luteus, 16.6 µg/mL (≈ 78.6 µM) against Bacillus subtilis and 67 µg/mL (≈ 317 µM) against Escherichia coli [3]. For the same compound, the MIC entry (in [1]; in the experiment on Escherichia coli [2]; in the experiment on Pseudomonas aeruginosa; in the experiment with Wickerhamomyces anomalus; with Candida albicans; in the experiment on Mucor hiemalis) was “inactive” in each case. The pIC50 in the experiment on L929 was 4.07.
Turning to `C[C@@]1(O)C(=O)C(=O)c2c([nH]c3ccccc23)[C@@]1(C)O`, the MIC entry (in the experiment on Staphylococcus aureus; with Micrococcus luteus; in experiment [1]; with Bacillus subtilis; with Escherichia coli [2]; with Escherichia coli [3]) was “inactive” in each case. Besides, the MIC entry in the experiment on Pseudomonas aeruginosa, in the experiment on Wickerhamomyces anomalus, in the experiment with Candida albicans and with Mucor hiemalis was “inactive” each time. Further, in the experiment on L929, the IC50 result is “Not Active”.
Consider `Cc1c(O)c(-c2c(O)c(C)c(C)c3[nH]c4ccccc4c23)c2c([nH]c3ccccc32)c1C`, for which the MIC amounted to 16.6 µg/mL (≈ 39.5 µM) in the experiment on Staphylococcus aureus; 16.6 µg/mL (≈ 39.5 µM) against Micrococcus luteus; 16.6 µg/mL (≈ 39.5 µM) with Bacillus subtilis; 33.3 µg/mL (≈ 79.2 µM) with Escherichia coli [3]; 67 µg/mL (≈ 159 µM) with Mucor hiemalis. Also, the MIC result (in experiment [1]; in the experiment on Escherichia coli [2]; with Pseudomonas aeruginosa; in the experiment on Wickerhamomyces anomalus; in the experiment on Candida albicans) was “inactive” in each case. For the same compound, in the experiment with L929, the pIC50 is 5.30.
Regarding `C[C@@]1(O)C(=O)[C@H]([C@H]2C(=O)[C@@](C)(O)[C@](C)(O)c3[nH]c4ccccc4c32)c2c([nH]c3ccccc23)[C@@]1(C)O`, the MIC result (with Staphylococcus aureus; in the experiment on Micrococcus luteus; in [1]; with Bacillus subtilis; in the experiment on Escherichia coli [2]; with Escherichia coli [3]) was “inactive” throughout. The MIC entry in the experiment with Pseudomonas aeruginosa, with Wickerhamomyces anomalus, in the experiment on Candida albicans and in the experiment on Mucor hiemalis was “inactive” each time. Moreover, the IC50 result with L929 is “Not Active”.
As to `CO[C@]1(C)c2[nH]c3ccccc3c2CC(=O)[C@@]1(C)O`, the MIC result (with Staphylococcus aureus; in the experiment with Micrococcus luteus; in experiment [1]; in the experiment with Bacillus subtilis; in the experiment with Escherichia coli [2]; in the experiment with Escherichia coli [3]) was “inactive” throughout. The MIC result in the experiment on Pseudomonas aeruginosa, in the experiment with Wickerhamomyces anomalus, in the experiment on Candida albicans and in the experiment with Mucor hiemalis was “inactive” throughout. Moreover, the IC50 result in the experiment with L929 was “Not Active”.
Consider `C=C1c2[nH]c3ccccc3c2C[C@@H](O)[C@@]1(C)O`, for which the MIC result (in the experiment on Staphylococcus aureus; with Micrococcus luteus; in experiment [1]; in the experiment on Bacillus subtilis; in the experiment with Escherichia coli [2]; with Escherichia coli [3]) was “inactive” in each case. Further, the MIC entry in the experiment on Pseudomonas aeruginosa, in the experiment on Wickerhamomyces anomalus, with Candida albicans and in the experiment on Mucor hiemalis was “inactive” throughout. Also, the IC50 result in the experiment on L929 is given as “Not Active”.
Turning to `C[C@@]1(O)C(=O)Cc2c([nH]c3ccccc23)[C@@]1(C)O`, the MIC entry (with Staphylococcus aureus; in the experiment on Micrococcus luteus; in experiment [1]; with Bacillus subtilis; with Escherichia coli [2]; in the experiment with Escherichia coli [3]) was “inactive” in each case. Moreover, the MIC entry in the experiment on Pseudomonas aeruginosa, in the experiment on Wickerhamomyces anomalus, in the experiment with Candida albicans and with Mucor hiemalis was “inactive” throughout. For the same compound, in the experiment with L929, the IC50 result is on record as “Not Active”.
On to `Cc1ccc2c([nH]c3ccccc32)c1C=O`, for which the MIC result (in the experiment on Staphylococcus aureus; in the experiment with Micrococcus luteus; in experiment [1]; with Bacillus subtilis; with Escherichia coli [2]; with Escherichia coli [3]) was “inactive” in each case. Besides, the MIC result in the experiment with Pseudomonas aeruginosa, in the experiment on Wickerhamomyces anomalus, with Candida albicans and in the experiment with Mucor hiemalis was “inactive” throughout. The IC50 entry with L929 is “Not Active”.

The values are drawn from ChEMBL document CHEMBL3797058, “Sorazolons, Carbazole Alkaloids from Sorangium cellulosum Strain Soce375” (J Nat Prod, 2016).
